Fewer inactive variants are shown than the library holds.
B1: tRNA (parent)
chain: GUUCCGUUGGCGUAAUGGUAACGCGUCUCCCUCCUAAGGAGAAGACUGCGGGUUCGAGUCCCGUACGGAACG

Variants of: B1
Assay: yeast fitness relative to wild type (ratio to wild type); higher = fitter; tRNA-Arg(CCU), competitive growth, 37 C, YPD
Outline: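 Start and end populations of a pooled competition were compared by 100-nucleotide paired-end sequencing of gene amplicons. The Saccharomyces cerevisiae strains carried tRNA-Arg(CCU) gene variants at the native genomic locus, synthesised with a 3% per-site mutation rate at 69 sites, and competed in YPD at 37°C for 24 hours in six parallel replicates. Darwinian fitness relative to wild type was based on the change in genotype frequencies. Genotypes required ≥ 100 starting reads, and estimates < 0.5 were set to 0.5.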

Variant	yeast fitness
C29G G41A C61U	0.531
C29G U53G	≤ 0.5
C29U A43C	0.948
C29U A43U	1.04
C29G C30U G58A	0.608
C29G U35A A42U	≤ 0.5
C29G C46U A57G	0.642
C29G G39C	0.852
C29U A43C G51A	≤ 0.5
C29G U35A G58C C66U	≤ 0.5
C29G A57C C66G	≤ 0.5
C29U A40G C60G	≤ 0.5
C29G C49G G51U A57G	≤ 0.5
C29G U59G U64C	0.549
C29G C46A G68A	≤ 0.5
C29G C30U C46U G48A G56A C61U C62G	≤ 0.5
C29G G39C A65C	0.546
C29G G48C C61A	0.564
C29G A42C G51A A70U	≤ 0.5
C29G G41A U47G	≤ 0.5
C29G C30U	0.632
C29G A40U G44A	≤ 0.5
C29G C60U	0.576
C29G G39C U47A	0.978

Variant	yeast fitness
C29U A69C	0.939
C29G C34G C60G	0.562
C29G C49A U64A	≤ 0.5
C29G C34U U59C	0.631
C29G U32A C62A	0.608
C29G U35A U64C	≤ 0.5
C29G C33G	0.59
C29G C33A	0.641
C29G A65C	0.564
C29G A65G	0.713
C29G U47G A57G A69U	≤ 0.5
C29G G50A	0.605
C29G U47A G48A	0.553
C29G C49G G63C	≤ 0.5
C29U A65C A69C	≤ 0.5
C29G U35A A36C	≤ 0.5
C29G A43U	0.594
C29G C49A	0.664
C29U A42U A43U C55G	0.545
C29G C31U A37U C62U A70G	≤ 0.5
C29G G58C	0.642
C29U A45U A65C	0.544
C29G C49U A65C	≤ 0.5
C29U A45C C60A	0.598

Variant	yeast fitness
C29U A42U A43U C55G C62G	≤ 0.5
C29G U32G G38A C46U A70U	≤ 0.5
C29U A57C	0.611
C29U C30A A37U A57C	≤ 0.5
C29G U32A U64A	≤ 0.5
C29G A40U G67C	0.517
C29G A40U C66U	≤ 0.5
C29G C49G C60G	≤ 0.5
C29G U35A A36C C62A	≤ 0.5
C29G U32C A36G	0.597
C29U A43G C66U	0.598
C29G G68C	0.595
C29G C30A C49U	≤ 0.5
C29G G41A	0.723
C29G C55U A65C A70U	0.532
C29G G48A U59C	≤ 0.5
C29G U47A C66A	0.532
C29G U35C G38C A57G	≤ 0.5
C29G G48C C60G	0.515
C29G U32C A70C	0.555
C29G C33U G50A A70C	≤ 0.5
C29G C55A A69U	≤ 0.5
C29G C31A A43C G67A	≤ 0.5
C29U A42U A43U A57C A70G	0.577

Variant	yeast fitness
C29G G44A G58C	≤ 0.5
C29U A45C U53C C55U G56C C61A C66U	≤ 0.5
C29U A36U A57G G58A	≤ 0.5
C29G U32C A42C	0.54
C29G G52C A57U	≤ 0.5
C29U A45C G63A	0.578
C29G A40C A42C A65C	0.565
C29G U35C U54C C61A	≤ 0.5
C29U A45C U54A C55A	≤ 0.5
C29G U64C	0.688
C29G U64G	0.635
C29U A37G G48C G67C	≤ 0.5
C29G A43G U64C	≤ 0.5
C29G C31A U47A U59A C60U C62G C66U	≤ 0.5
C29U A43G U53G G63A	≤ 0.5
C29G C46U G56A	≤ 0.5
C29U A65C C66G	0.57
C29U A70G	0.887
C29G C46U A57G C61U	≤ 0.5
C29U A36U C61U	≤ 0.5
C29G G48A A65G C66U	≤ 0.5
C29G U32C C61G C66G	≤ 0.5
C29U A40U U53A C60A A65G	≤ 0.5
C29G C30U A65G	≤ 0.5

Variant	yeast fitness
C29G A43U C46U G67C	≤ 0.5
C29G C62U G68A	0.542
C29G G56C	≤ 0.5
C29G C33G G41C C66U	0.607
C29G A40C A43G A45C U47C C62U A69C	≤ 0.5
C29G G51A A69U	≤ 0.5
C29U A42U A45C	0.51
C29G A40G	0.648
C29U A37G C61G A69U	≤ 0.5
C29G C55G	0.538
C29G C55A	0.577
C29G G48A G67C	≤ 0.5
C29U A43C G63A	0.699
C29G A40C A57C	0.551
C29G C60A G67A	≤ 0.5
C29G C30U G41C C66G G68A	≤ 0.5
C29G G50A A57U A70U	≤ 0.5
C29G C31A G44C A65C	≤ 0.5
C29G G41A A57G	≤ 0.5
C29G C60U G67A A69U	0.588
C29G G44C C49A U64C	≤ 0.5
C29G G41C A65U	≤ 0.5
C29G C30G C49A G56C C61U	0.982
C29G C49G G68C	≤ 0.5

Variant	yeast fitness
C29G U35C U54C U64C	≤ 0.5
C29G C34G	0.563
C29G G38C C49U A65U	≤ 0.5
C29G C33U G68A	≤ 0.5
C29U A43C G50C C60A	0.634
C29G C49G G56A	≤ 0.5
C29G C49U G58C	0.558
C29G C49A A70G	≤ 0.5
C29G C49A A70C	0.538
C29U A36G U54C	0.542
C29G C46G G48C	0.533
C29G A65U A70G	0.506
C29G C49G C55A	≤ 0.5
C29G A45G G52C A57U	≤ 0.5
C29U	0.989
C29G U35C G56A C62G	≤ 0.5
C29G C31G C46G C55U A65U	0.627
C29G C34U G52A C60U	0.548
C29U A37C	0.894
C29G G52C A57U A65G	≤ 0.5
C29U A40U G56C	0.552
C29G C31A C55U A70U	≤ 0.5
C29G A69G	≤ 0.5
C29G G44A	0.593

Variant	yeast fitness
C29G U35A G58C	≤ 0.5
C29G A45G	0.609
C29G C61U C66A	≤ 0.5
C29G G50C C66A	0.518
C29U A43U A70C	1.01
C29G C30U A36C G39A C46G	0.52
C29G C49G A57G	0.6
C29G C46U C66U	0.606
C29G A40U G50C	0.636
C29G C46U	0.611
C29G C34U A42G	≤ 0.5
C29G U35G A42G C61U	≤ 0.5
C29U A57G C60G U64C	0.609
C29G U32A A65U	≤ 0.5
C29G C33G U35G G44A A57G C66U A69U	≤ 0.5
C29G U35A A36C G68A	≤ 0.5
C29U A43G G44A C46A	0.609
C29G C31A U35C G67A	≤ 0.5
C29U A65U	0.754
C29G A43G A45C	≤ 0.5
C29U A43U C46A C61G G68A	0.567
C29G C49U G63A	0.513
C29U A43U A69C	0.735

Reference: the RNAGym collection of RNA variant scans (doi:10.1126/science.aae0568)
